pIC50: −log10 of the molar value. Active and inactive are the calls of the source. The rule behind the calls is not given here.
What was measured:
[1] = Cytotoxicity against human HL60 cells after 48 hrs by MTT assay; assay type: functional, cell-based; settings: HL-60, 48 h
Procedure, shortened: (§1)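 Cells seeded 1 × 10^4 per well and incubated overnight, then given compound at 0–50 µM for 48 h. MTT added (20 µL of 5 mg/mL stock) for 4 h at 37 °C; formazan dissolved in DMSO, absorbance read at 570 nm. Triplicates; IC50 from mean OD versus concentration curves.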

[2] = test system: Nucleic Acid; assay: Binding affinity to Escherichia coli pBR322 DNA assessed as DNA intercalation activity compound preincubated at 5 to 100 uM for 10 mins before enzyme addition by DNA unwinding assay in presence of topoisomerase 1; assay type: nucleic-acid assay
[3] = test system: Calf thymus DNA; assay: Binding affinity to calf thymus DNA at 15 uM after 5 mins by UV-vis spectrometry; assay type: nucleic-acid assay; settings: Bos taurus
Procedure, shortened: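 Compound at 15 µM in DPBS pH 7.4 with 1% DMSO, titrated with CT-DNA (0–24 µM, quantified at 260 nm, ε 13,200 M(bp)-1 cm-1). Equilibrated 5 min at room temperature; absorption spectra recorded 400–600 nm; Kapp derived from titration.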

[4] = target: T1, DNA topoisomerase 1 (Homo sapiens) (UniProt P11387); assay: Inhibition of Topo 1 (unknown origin)-mediated relaxation of supercoiled pBR322 plasmid at 25 uM after 30 mins by agarose gel electrophoresis
T1 sequence (whole entry): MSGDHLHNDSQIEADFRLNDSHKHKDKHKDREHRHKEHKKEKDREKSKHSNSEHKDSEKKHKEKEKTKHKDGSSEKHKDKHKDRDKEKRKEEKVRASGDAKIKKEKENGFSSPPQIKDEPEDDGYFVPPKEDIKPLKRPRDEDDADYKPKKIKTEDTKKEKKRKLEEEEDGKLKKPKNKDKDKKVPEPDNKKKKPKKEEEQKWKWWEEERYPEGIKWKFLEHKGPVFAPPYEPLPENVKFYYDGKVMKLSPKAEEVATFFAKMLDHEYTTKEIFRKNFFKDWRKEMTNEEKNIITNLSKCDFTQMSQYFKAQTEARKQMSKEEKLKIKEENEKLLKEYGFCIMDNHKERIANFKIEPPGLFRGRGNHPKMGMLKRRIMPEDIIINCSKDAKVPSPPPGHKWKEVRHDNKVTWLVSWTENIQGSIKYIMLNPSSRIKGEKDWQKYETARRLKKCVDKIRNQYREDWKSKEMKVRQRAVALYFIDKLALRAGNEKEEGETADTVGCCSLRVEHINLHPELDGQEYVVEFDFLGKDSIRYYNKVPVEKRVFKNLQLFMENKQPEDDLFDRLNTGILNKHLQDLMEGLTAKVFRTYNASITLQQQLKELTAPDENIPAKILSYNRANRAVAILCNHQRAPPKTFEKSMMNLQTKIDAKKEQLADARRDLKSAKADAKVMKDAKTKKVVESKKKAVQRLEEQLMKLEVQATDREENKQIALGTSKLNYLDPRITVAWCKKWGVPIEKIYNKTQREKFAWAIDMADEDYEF
Procedure, shortened: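 Topo I with supercoiled pBR322 and compound, 30 min at 37 °C. Stopped with SDS/bromophenol blue/glycerol dye; run on 1% agarose gel in TAE for 1 h and stained with Gel Red.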

[5] = target: DNA topoisomerase 2-alpha (Homo sapiens) (UniProt P11388); assay: Inhibition of human Topo 2-mediated relaxation of supercoiled pBR322 plasmid at 25 to 50 uM after 30 mins by agarose gel electrophoresis
[6] = target: T2, DNA topoisomerase (Bos taurus) (UniProt A0JN73); assay: Induction of calf thymus Topo 1-pBR322 DNA cleavage complex formation assessed as nicked DNA formation at 25 to 50 uM after 30 mins by optical density analysis relative to control
T2 sequence (whole entry): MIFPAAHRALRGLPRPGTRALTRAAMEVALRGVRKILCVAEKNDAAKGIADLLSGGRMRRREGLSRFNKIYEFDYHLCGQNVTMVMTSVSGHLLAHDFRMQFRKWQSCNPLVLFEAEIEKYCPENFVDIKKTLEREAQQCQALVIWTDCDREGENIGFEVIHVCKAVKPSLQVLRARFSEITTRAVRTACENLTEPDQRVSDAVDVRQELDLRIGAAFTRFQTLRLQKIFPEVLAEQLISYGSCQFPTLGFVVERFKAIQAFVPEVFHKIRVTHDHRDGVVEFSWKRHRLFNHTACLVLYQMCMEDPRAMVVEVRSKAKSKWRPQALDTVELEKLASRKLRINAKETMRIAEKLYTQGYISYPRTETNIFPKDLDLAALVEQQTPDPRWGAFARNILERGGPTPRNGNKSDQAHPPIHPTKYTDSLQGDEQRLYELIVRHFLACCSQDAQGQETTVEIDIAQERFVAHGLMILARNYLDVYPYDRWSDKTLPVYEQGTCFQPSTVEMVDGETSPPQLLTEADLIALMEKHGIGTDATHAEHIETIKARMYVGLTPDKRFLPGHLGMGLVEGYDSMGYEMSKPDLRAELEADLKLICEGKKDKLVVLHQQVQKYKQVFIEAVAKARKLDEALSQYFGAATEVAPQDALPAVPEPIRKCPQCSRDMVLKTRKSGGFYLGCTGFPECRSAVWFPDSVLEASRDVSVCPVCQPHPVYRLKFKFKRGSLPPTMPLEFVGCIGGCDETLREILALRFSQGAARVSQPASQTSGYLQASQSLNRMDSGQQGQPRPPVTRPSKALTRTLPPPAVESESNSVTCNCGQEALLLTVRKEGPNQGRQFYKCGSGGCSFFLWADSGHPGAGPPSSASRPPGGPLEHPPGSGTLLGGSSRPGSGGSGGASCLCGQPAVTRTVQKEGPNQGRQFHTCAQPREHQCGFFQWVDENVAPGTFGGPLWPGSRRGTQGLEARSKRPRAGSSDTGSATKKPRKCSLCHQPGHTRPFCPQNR
Procedure, shortened: (§2)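 Calf thymus Topo I (10 units) with 0.1 µg supercoiled pBR322 and compound (0.5–50 µM) in Topo I buffer pH 7.5, 6 min at 37 °C. Complexes trapped with SDS then NaEDTA, proteinase K 30 min at 45 °C, heated 70 °C for 2 min, 1% agarose gel with ethidium bromide. Nicked DNA quantified by optical density.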

[7] = target: DNA topoisomerase 2-alpha (Homo sapiens) (UniProt P11388); assay: Induction of human Topo 2-pBR322 DNA cleavage complex formation assessed as linear DNA formation at 10 to 50 uM by agarose gel electrophoresis
[8] = target: T1, DNA topoisomerase 1 (Homo sapiens); assay: Induction of Topo 1-DNA cleavage complex formation in human HL60 cells after 1 hr by ICE assay; assay type: cell-based; settings: HL-60
Procedure, shortened: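 Mid-log phase HL-60 cells exposed to 2, 5 or 10 µM compound (DMSO vehicle 1.0% v/v) for 1 h, then lysed in DNAzol. DNA was ethanol-precipitated, redissolved and quantified. 2 µg DNA in 25 mM NaH2PO4 pH 6.5 was blotted onto nitrocellulose. Covalent Topo I was probed with rabbit anti-human Topo I (1:1000) and HRP secondary (1:3000), read by chemiluminescence.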

[9] = target: T2, DNA topoisomerase (Bos taurus); assay: Induction of calf thymus Topo 1-pBR322 DNA cleavage complex formation assessed as nicked DNA formation at 10 uM after 30 mins by optical density analysis relative to control; procedure, shortened: as §2
[10] = test system: K562; assay: Cytotoxicity against human K562 cells after 48 hrs by MTT assay; assay type: functional, cell-based; settings: K562, 48 h; procedure, shortened: as §1
[11] = test system: A549; assay: Cytotoxicity against human A549 cells after 48 hrs by MTT assay; assay type: functional, cell-based; settings: A549, 48 h; procedure, shortened: as §1
[12] = test system: HeLa; assay: Cytotoxicity against human HeLa cells after 48 hrs by MTT assay; assay type: functional, cell-based; procedure, shortened: as §1
[13] = target: T2, DNA topoisomerase (Bos taurus); assay: Induction of calf thymus Topo 1-pBR322 DNA cleavage complex formation assessed as nicked DNA formation at 0.5 to 10 uM after 30 mins by optical density analysis; procedure, shortened: as §2
[14] = test system: Nucleic Acid; assay: Binding affinity to Escherichia coli pBR322 DNA assessed as DNA intercalation activity compound preincubated for 10 mins before enzyme addition by DNA unwinding assay in presence of topoisomerase 1; assay type: nucleic-acid assay
[15] = target: DNA topoisomerase 2-alpha (Homo sapiens) (UniProt P11388); assay: Competitive inhibition of human Topo 2 ATPase domain expressed in yeast BCY123 strain after 1 hr by Lineweaver-Burk plot method
Procedure, shortened: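 Human Topo II ATPase domain expressed in yeast BCY123 and purified. Assay buffer: 100 mM Tris-HCl pH 7.4, 20 mM KCl, 6 mM MgCl2. ATP at 250, 500, 800, 1,000 and 2000 µM at each fixed compound level (0, 5, 25, 50, 100 µM), 1 h at 37 °C. Phosphate read by malachite green at 620 nm.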

[16] = target: DNA topoisomerase 2-alpha (Homo sapiens) (UniProt P11388); assay: Inhibition of human Topo 2 ATPase domain expressed in yeast BCY123 strain at 25 uM after 1 hr by nonisotopic malachite green assay
Procedure, shortened: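 Human Topo II ATPase domain overexpressed in yeast BCY123 and purified. Assay buffer: 100 mM Tris-HCl pH 7.4, 20 mM KCl, 6 mM MgCl2. Reaction of 25 µL with compound, started with 1 mM ATP, 1 h at 37 °C. Phosphate detected with malachite green at OD620. No-enzyme background set as 100% inhibition and enzyme-only as 0%.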

[17] = target: DNA topoisomerase 2-alpha (Homo sapiens) (UniProt P11388); assay: Inhibition of human Topo 2-mediated relaxation of supercoiled pBR322 plasmid at 25 uM after 30 mins by agarose gel electrophoresis

DNA topoisomerase 2-alpha (Homo sapiens), sequence (P11388 whole entry, the tested form may be a part): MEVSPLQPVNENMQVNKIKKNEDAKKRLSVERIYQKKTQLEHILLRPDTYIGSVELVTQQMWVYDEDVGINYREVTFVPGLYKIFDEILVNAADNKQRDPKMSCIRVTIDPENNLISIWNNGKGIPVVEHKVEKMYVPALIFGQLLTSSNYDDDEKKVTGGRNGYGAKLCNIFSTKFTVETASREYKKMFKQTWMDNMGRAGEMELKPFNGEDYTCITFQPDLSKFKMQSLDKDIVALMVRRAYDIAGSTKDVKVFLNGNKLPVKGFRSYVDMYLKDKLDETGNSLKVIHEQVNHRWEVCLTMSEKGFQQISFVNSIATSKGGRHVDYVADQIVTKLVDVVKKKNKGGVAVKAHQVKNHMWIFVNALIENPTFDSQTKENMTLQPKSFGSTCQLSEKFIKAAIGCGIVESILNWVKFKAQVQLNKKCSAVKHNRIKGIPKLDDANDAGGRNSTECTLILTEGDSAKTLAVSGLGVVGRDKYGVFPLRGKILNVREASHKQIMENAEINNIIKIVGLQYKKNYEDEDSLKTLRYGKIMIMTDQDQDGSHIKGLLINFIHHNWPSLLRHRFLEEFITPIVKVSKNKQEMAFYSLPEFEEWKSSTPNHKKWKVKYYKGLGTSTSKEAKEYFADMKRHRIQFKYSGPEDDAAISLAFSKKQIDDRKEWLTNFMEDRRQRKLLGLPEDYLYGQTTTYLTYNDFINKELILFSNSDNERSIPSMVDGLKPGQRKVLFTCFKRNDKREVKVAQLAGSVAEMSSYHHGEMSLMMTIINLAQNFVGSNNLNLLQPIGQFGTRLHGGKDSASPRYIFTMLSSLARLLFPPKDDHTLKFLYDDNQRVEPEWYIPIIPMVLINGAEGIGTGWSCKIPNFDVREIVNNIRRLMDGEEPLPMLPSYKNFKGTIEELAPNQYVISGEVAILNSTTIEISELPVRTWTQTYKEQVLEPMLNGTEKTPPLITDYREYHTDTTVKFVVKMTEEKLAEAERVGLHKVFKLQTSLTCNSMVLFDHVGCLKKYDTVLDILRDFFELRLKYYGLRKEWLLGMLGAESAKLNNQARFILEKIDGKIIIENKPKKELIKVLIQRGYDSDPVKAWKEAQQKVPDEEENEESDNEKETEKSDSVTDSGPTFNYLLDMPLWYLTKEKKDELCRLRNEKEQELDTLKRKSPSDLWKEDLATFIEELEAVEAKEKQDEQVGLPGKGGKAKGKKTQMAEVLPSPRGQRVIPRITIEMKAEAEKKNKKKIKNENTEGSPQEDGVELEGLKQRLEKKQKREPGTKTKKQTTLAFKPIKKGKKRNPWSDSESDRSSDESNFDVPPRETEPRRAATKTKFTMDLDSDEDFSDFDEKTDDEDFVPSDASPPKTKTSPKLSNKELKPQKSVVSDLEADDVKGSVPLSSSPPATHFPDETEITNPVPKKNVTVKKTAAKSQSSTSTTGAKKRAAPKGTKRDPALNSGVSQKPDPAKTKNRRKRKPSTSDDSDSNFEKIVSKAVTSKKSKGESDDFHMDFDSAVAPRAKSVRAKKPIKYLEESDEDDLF

| SMILES | pIC50 [1] | Activity [2] | Kapp [3] [×10⁵ /M] | Topo I relaxation inhibition (active/not active) [4] | Topo 2 inhibition (active/not active) [5] | Activity [6] | Activity [7] | Activity [8] | fold change (FC) [9] | pIC50 [10] | pIC50 [11] | pIC50 [12] | Activity [13] | Activity [14] | inhibition [15] | inhibition [16] [%] | Topo 2 inhibition (active/not active) [17] |
| --- | --- | --- | --- | --- | --- | --- | --- | --- | --- | --- | --- | --- | --- | --- | --- | --- | --- |
| CN(C)CCCCn1c2cc(=O)c3ccccc3c-2nc2ccccc21 | 6.42 | Active | 4.83 | Active | Active | Active | inactive | Dose-dependent effect | 2.5 | 5.33 | 4.79 | 4.67 | Dose-dependent effect |  |  |  |  |
| CC[n+]1c(-c2ccccc2)c2cc(N)ccc2c2ccc(N)cc21 |  |  |  |  |  |  |  |  |  |  |  |  |  | Dose-dependent effect |  |  |  |
| COc1ccc2c3nc4ccc(OC)cc4n(CCCN(C)C)c-3cc(=O)c2c1 | 7.05 |  |  |  |  |  |  |  |  | 5.06 | 4.58 | 4.74 |  |  | Dose-dependent effect | 78 | Active |
